{"data": "Measurements collected from several papers", "target": "Calcium/calmodulin-dependent protein kinase kinase 1 (CAMKK1, Homo sapiens, UniProt Q8N5S9)", "note": "Compare with care: the assays were run in different laboratories."}
{"Compound": "CN(C)c1nccc(-c2cnc3ncccn23)n1", "effect on": "binding", "tested at": "1 µM", "remaining binding [%]": 100}
{"Compound": "O=C(Nc1cccnn1)N1CC(C/C=C/c2cncc(Oc3ccc(C(F)(F)F)cn3)n2)C1", "effect on": "cell-free assay", "technique": "competition with immobilised ligand", "tested at": "1 µM", "remaining binding [%]": 100}
{"Compound": "c1cncc(-c2cccc(Nc3nccc(NC4CCCCC4)n3)c2)c1", "effect on": "binding", "technique": "competition with immobilised ligand", "tested at": "10 µM", "remaining binding [%]": 68}
{"Compound": "CNC(=O)[C@@H]1CC[C@@H](n2c(-c3ccc4cnccc4c3)nc3ccc(C(=O)NCc4cccc(C(N)=O)c4)cc32)C1", "effect on": "binding", "technique": "competition with immobilised ligand", "tested at": "1 µM", "remaining binding [%]": 94}
{"Compound": "O=C(Nc1c[nH]nc1C(=O)NC1CCNCC1)c1cc(F)cc(F)c1", "effect on": "binding", "technique": "competition with immobilised ligand", "tested at": "1 µM", "remaining binding [%]": 90}
{"Compound": "CN(C)c1ncc(F)c(-c2cnn3ncccc23)n1", "effect on": "binding", "tested at": "1 µM", "remaining binding [%]": 90}
{"Compound": "Cc1noc([C@H]2C[C@@H](c3ccc(C(F)(F)F)cc3)CN(C(=O)N3CCS(=O)(=O)C3)C2)n1", "effect on": "cell-free assay", "technique": "competition with immobilised ligand", "tested at": "1 µM", "remaining binding [%]": 100}
{"Compound": "Cc1cnc(Nc2ccc(C(=O)N3CCC(N4CCCC4)CC3)cc2)nc1-c1cc2ccccc2s1", "effect on": "binding", "technique": "competition with immobilised ligand", "tested at": "1 µM", "remaining binding [%]": 79}
{"Compound": "C=CC(=O)N1CCC(C(=O)NCC(=O)N2CCN(c3nc(-c4cnc(N)nc4C(F)F)nc(N4CCOCC4)n3)CC2)CC1", "effect on": "binding", "technique": "competition with immobilised ligand", "tested at": "1 µM", "remaining binding [%]": 96}
{"Compound": "CC1CCCN1c1nccc(-c2cnn3ncccc23)n1 (stereo not shown)", "effect on": "binding", "tested at": "1 µM", "remaining binding [%]": 100}
{"Compound": "COc1cnc(Nc2cccc(S(N)(=O)=O)c2)nc1N1CCN(c2ccccc2)CC1", "effect on": "binding", "technique": "competition with immobilised ligand", "tested at": "1 µM", "remaining binding [%]": 92}
{"Compound": "Cc1nc(C2CCN(C(=O)c3ccc(OC(F)(F)F)cc3N)CC2)c2ncc(N3CCN(C)CC3)cc2n1", "effect on": "cell-free assay", "technique": "competition with immobilised ligand", "tested at": "1 µM", "remaining binding [%]": 100}
{"Compound": "N[C@@H]1CCN(c2nccc(-c3cnn4ncccc34)n2)C1", "effect on": "binding", "tested at": "1 µM", "remaining binding [%]": 100}
{"Compound": "O=C(NCCCN1CCOCC1)c1ccc(Nc2ncc(Cl)c(-c3ccc(Cl)s3)n2)cc1", "effect on": "binding", "technique": "competition with immobilised ligand", "tested at": "1 µM", "remaining binding [%]": 73}
{"Compound": "CNCc1ccccc1-c1csc([C@H](C)Nc2nc(C)nc3cc(OC)c(OC)cc23)c1", "effect on": "cell-free assay", "technique": "competition with immobilised ligand", "tested at": "1 µM", "remaining binding [%]": 99}
{"Compound": "Nc1ncc2c(n1)-c1c([nH]c3ccc(C#CC4CC4)cc13)CCCC2", "effect on": "binding", "technique": "competition with immobilised ligand", "tested at": "1 µM", "remaining binding [%]": 98}
{"Compound": "O=C(O)[C@@H]1[C@@H](Cn2nnc3ccccc3c2=O)CC[C@H]1C(=O)c1ccc(OCCC2CCOCC2)cc1", "effect on": "cell-free assay", "technique": "competition with immobilised ligand", "tested at": "1 µM", "remaining binding [%]": 100}
{"Compound": "Cc1cnn2ncc(-c3ccnc(N(C)C)n3)c2c1", "effect on": "binding", "tested at": "1 µM", "remaining binding [%]": 84}
{"Compound": "O=C(c1ccc(Nc2nccc(-c3cc4ccccc4s3)n2)cc1)N1CCC(N2CCCC2)CC1", "effect on": "binding", "technique": "competition with immobilised ligand", "tested at": "1 µM", "remaining binding [%]": 93}
{"Compound": "CC(=O)Nc1c(C(C)=O)c(=O)n(C)c2nc(-c3ccc(Cl)cc3Cl)c(-c3ccc(Cl)cc3)cc12", "effect on": "cell-free assay", "technique": "competition with immobilised ligand", "tested at": "1 µM", "remaining binding [%]": 100}
{"Compound": "C[C@H]1CCN(c2nccc(-c3cnn4ncccc34)n2)C1", "effect on": "binding", "tested at": "1 µM", "remaining binding [%]": 91}
{"Compound": "COc1ncc2cc3ccccc3nc2c1C#N", "effect on": "cell-free assay", "technique": "competition with immobilised ligand", "tested at": "5 µM", "remaining binding [%]": 87}
